esBAF inh: Bmi1 luciferase reporter increase in mESCs, primary screen, esBAF inhibitor project, mouse ES cells, Bmi1 luciferase knock-in, single point; 2% of 350,000 active; reporter increase, % at 12.5 µM; 24 h; 100% = twice the neutral-well signal; in the data active means activation above about 40%;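 further: 0% = median of the plate's neutral control wells and 100% = double that signal; a rise in the Bmi1 reporter signal indicates esBAF inhibition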
MITF act: activators of MITF-driven TRPM1 promoter reporter, primary screen, cell-based, SK-MEL-5, luciferase, single point; activation, % at 12.5 µM; AID 588334, 2011; 0.75% of 300,000 active; SK-MEL-5 TRPM1-promoter luciferase, 24 h; % of positive control, neutral wells = 0;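 active means mean activation of at least 80% with every replicate also reaching 80%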;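 further: 0% = neutral control wells and 100% = parthenolide positive control wells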
Wnt act: Wnt/beta-catenin pathway activators, primary screen, cell-based, plate reader, single point; activation, % at 9.35 µM; 1.2% of 300,000 active; Wnt/beta-catenin reporter cell assay, activator; AID 743398, 2014; in the data active means activation above about 30%, passing the limit was not always enough;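 further: 0% = neutral control wells and 100% = positive control wells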
Env fusion inh: inhibitors of HIV-1 Env-driven cell-cell fusion, primary screen, HeLa-JRFL effector, CEM21 target cells, luciferase; inhibition, % at 12.3 µM; 1.1% of 360,000 active; AID 651610, 2012;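 active means mean replicate inhibition score of at least 50 and every replicate individually at or above 50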;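 further: 0% = plate neutral controls and 100% = maraviroc near 300 nM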
Cneo AK release: Cryptococcus neoformans cell lysis inducers, primary screen, AK release luminescence, single concentration; C. neoformans lysis, adenylate kinase release luminescence, 4 h; normalised: neutral wells 0, clomiphene wells 100; 0.2% of 360,000 active; lysis activity, % at 15 µM;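 active means mean lysis activity across replicates of at least 80%, whatever share of replicates individually reach that level; inactive means mean lysis activity below 80%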
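Material: C. neoformans cells | Amount: Yeast cell density of 5 × 10^6 cells/mL | Medium: Fresh YPD growth medium | Dosing: Single dose | Times: Static 4 h at 37 °C with compound, 1 h detection | Detection: AK luminescence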
ERAP1 inh: human ERAP1 aminopeptidase inhibitors, primary screen, biochemical, single point, plate reader; Endoplasmic reticulum aminopeptidase 1 (Homo sapiens), Q9NZ08; recombinant ERAP1, Leu-AMC fluorescence, 60 min; inhibition, % at 10.7 µM; 0.15% of 340,000 active;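 active means mean replicate inhibition of at least 30%, or all replicates individually reaching that 30% level; inactive means mean below 30% and not every replicate reaching it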;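 further: 0% = neutral control wells and 100% = L-leucinethiol positive control wells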
Starred values were filed as active, the others as inactive; i = inactive; ? = inconclusive; . = not tested or not shown; ! = repeats disagree; [ ] = remark or other dose. Sampled rows, rich in hits. Any-hit rate of the full collection: about 3.5%.

SMILES	esBAF inh	MITF act	Wnt act	Env fusion inh	Cneo AK release	ERAP1 inh
Cc1ccc(S(=O)(=O)NCC[C@H]2CC[C@@H](NC(=O)c3ccccn3)[C@H](CO)O2)cc1	0	.	.	-9[16.7 µM]	-3	-1
CC1=NN(c2ccccc2)C(=O)/C1=C/c1ccc[nH]1	50*	18	.	-6	5	.
COc1ccccc1N1CCN(/N=C/c2cccc(OC)c2OC)CC1	13	18	-1	-4	2	-2
C[C@H]1CN([C@@H](C)CO)C(=O)c2cccc(NS(C)(=O)=O)c2O[C@H]1CN(C)C(=O)Nc1ccc(C(F)(F)F)cc1	-3	.	.	.	66	2
O=C(O)/C=C/C(=O)Nc1ccccc1C(=O)OCC(=O)c1ccc2c(c1)OCCO2	.	15	32*	-8	.	1
c1ccc2c(c1)Nc1cc3ccccc3cc1S2	.	.	38*	-29	.	3
CCCCCCNC(=O)CNC(=S)N(Cc1cccs1)C1CCCCC1	-2	.	-2	59*	-3	0
COC(=O)C[C@H]1CC[C@H]2[C@@H](COC[C@@H](O)CN2C(=O)Nc2ccccc2OC)O1	-4	.	.	10[16.7 µM]	-2	2
Cc1c(C(=O)N2C[C@@H](C)O[C@@H](C)C2)oc2c(F)cccc12	70*	73	12	-27	1	1
O=C(Nc1ccc2nc3n(c(=O)c2c1)CCCC3)c1ccccc1F	45*	39	11	-1	-1	-3
Cn1cc(Cl)c(C(=O)Nc2nc3ccccc3s2)n1	-4	-1	-9	-74	-6	.
CN(C(=O)c1cccc(COc2ccc(Cl)cc2Cl)c1)c1ccccc1	72*	38	.	-24	10	.
CC(=O)N1CC(=O)N2[C@H](CO)[C@@H](c3ccc(-c4ccc(C#N)cc4)cc3)[C@H]2C1	.	.	.	.	.	3
[N-]=[N+]=NCc1ccccc1C[C@]1(C(=O)NCc2ccccc2)COC(c2ccc(OCCCO)cc2)=N1	.	.	.	1[16.7 µM]	-3	0
CCCCCc1ccc(OCCCC[n+]2cccc(C)c2)c(CCCCC)c1	-87	-78	-2	56*	.	13
COc1ccc2oc(=N)c(C(=O)Nc3ccc(C)cc3)cc2c1	43*	25	13	i	-2	-2
CCCC#Cc1cnc2c(c1)C(=O)N([C@@H](C)CO)C[C@@H](C)[C@H](CN(C)C(=O)Cc1cccnc1)O2	5	.	.	-5[16.7 µM]	5	0
COCC(=O)N[C@@H]1C=C[C@@H](CC(=O)NCc2ccccc2OC)O[C@@H]1CO	0	.	.	4[16.7 µM]	1	2
C[C@@H]1CCCCO[C@@H](CN(C)S(C)(=O)=O)[C@H](C)CN([C@@H](C)CO)C(=O)c2cc(N(C)C)ccc2O1	0	.	.	-4[16.7 µM]	-1	3
CCCCc1c(C)c(C#N)c2nc3ccccc3n2c1NCCN(C)C	-1	-1	0	-4	6	-10
CCOC(=O)c1c(NC(=O)COC(=O)CCNS(=O)(=O)c2ccccc2)sc(C(=O)NC)c1C	8	1	-2	.	2	38*
CC(=O)c1cc(Cl)ccc1OCC(=O)NC1CCCC1	52*	50	-3	-9	.	-4
CCc1nc2oc3ccccc3c(=O)c2c(=O)n1CCOC	-11	.	-7	3	0	.
Cc1ccc(C)c(-c2cc(C(=O)Nc3sc(C)c(C)c3C(N)=O)c3ccccc3n2)c1	2	-13	.	89*	-3	.
Cc1ccc(Sc2ncccc2O)cc1	.	20	69*	-1	.	.
SMILES	esBAF inh	MITF act	Wnt act	Env fusion inh	Cneo AK release	ERAP1 inh
CCN=c1scc(-c2ccco2)n1/N=C/c1ccc(OC)c(O)c1	54*	72	40*	.	-7	-2
C[N+]1(CC(O)COCC2COc3ccccc3O2)CCOCC1 (stereo unspecified)	.	-2	-1	?	.	104*
Cc1c(C(=O)Nc2nccs2)oc2ccc(F)cc12	-12	34	38*	.	1	-2
COc1ccc(C#Cc2ccc3c(c2)[C@H]2[C@H](CCN2S(=O)(=O)c2ccc(OC)cc2)[C@@H](CO)N3C)cc1	-3	.	.	.	-1	2
C[C@H]1CN([C@@H](C)CO)C(=O)c2cccc(NC(=O)Nc3ccc(F)cc3)c2O[C@H]1CN(C)S(=O)(=O)c1ccc(F)cc1	-2	.	.	25[16.7 µM]	-5	0
Cc1noc(C)c1S(=O)(=O)N(C)C[C@@H]1Oc2ccc(NC(=O)Nc3cccc4ccccc34)cc2CC(=O)N([C@H](C)CO)C[C@@H]1C	-2	.	.	79*[16.7 µM]	-2	2
CC(=O)NC[C@H]1[C@@H](c2ccc(-c3cccc(F)c3)cc2)[C@@H](CO)N1C(C)=O	-1	.	.	.	2	-1
O=C(Nc1ccccc1C(=O)NC(Cc1ccccc1)C(=O)NC1CCCCC1)c1ccccc1 (stereo unspecified)	.	14	.	66*	.	.
COCC(=O)N[C@@H]1CC[C@H](CC(=O)N2CCCCC2)O[C@H]1CO	-3	.	.	0[16.7 µM]	-4	-2
CCN1C(=O)C(=O)N(CC(=O)c2cc(C)n(C3CC3)c2C)C1=O	?	46	-2	.	0	1
CC(C)NC(=O)Nc1cccc2c1O[C@@H](CN(C)S(=O)(=O)c1ccccc1)[C@H](C)CN([C@H](C)CO)C2=O	-5	.	.	.	0	1
Cc1ccc(C(=O)c2ccccc2C(=O)OCC(=O)N2CCCC2)cc1	43*	7	6	-8	-7	-3
CCCC(=O)Nc1ccc(Br)cn1	-2	17	.	.	-6	.
O=S1(=O)N=C(N2CCN(Cc3ccccc3)CC2)c2ccccc21	-1	-6	.	.	1	.
Cc1nc2ccccn2c1C(=O)NCc1ccc2c(c1)OCO2	13	-5	.	.	1	.
C[C@@H]1CCCCO[C@H](CN(C)C(=O)Nc2ccc(F)cc2)[C@H](C)CN([C@@H](C)CO)C(=O)c2cc(NS(C)(=O)=O)ccc2O1	3	.	.	-13[16.7 µM]	-1	0
COc1ccc(NC(=O)c2ccc3c(c2)OCCO3)cc1OC	39	75	17	-25	-7	-5
Cn1cc(Cl)c(C(=O)Nc2cccc(Cl)c2Cl)n1	71*	54	.	.	-1	.
CCOC(=O)c1c(C)[nH]c2c1cc(O)c1ccccc12	62*	-1	20	.	-2	5

Bioassay records as filed in PubChem BioAssay.
